Reference: ChEMBL document CHEMBL3085660, “Synthesis and evaluation of new coumarin-pyridine hybrids with promising anti-osteoporotic activities” (Eur J Med Chem, 2013)
Calls of active or inactive are those of the source. The calls are words filed in the database; no cut-off is given here.

Tests used:
[1] = tested on: Calvarial cell; experiment: Induction of osteoblast differentiation in mouse Calvarial cells assessed as increase in alkaline phosphatase activity at 10 nM after 48 hrs by spectrophotometry relative to control; type: functional, cell-based
Method in brief: (§1)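 Neonatal mouse calvarial osteoblasts trypsinized at 70–80% confluence, 2 × 10³ cells/well, treated 48 h in differentiation medium (α-MEM, 10% FCS, 10 mM β-glycerophosphate, ascorbic acid), 1 pM to 1 µM. Cells PBS-washed, freeze-thawed (−80 °C then 37 °C, 30 min each). ALP measured with p-nitrophenylphosphate at 405 nm. Mean ± S.D. of three independent experiments versus untreated control.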

[2] = Increase in osteoblastogenesis in mouse Calvarial cells assessed as increase in Runx-2 gene expression at 10 nM by quantitative RT-PCR method relative to untreated-control; type: functional, Calvarial cell
Method in brief: (§2)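 Transcripts of Runx-2, BMP-2 and COL-1 in primary mouse calvarial osteoblasts after compound treatment measured by qPCR, with GAPDH as internal control. Results expressed as fold change over untreated cells.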

[3] = Increase in osteoblastogenesis in mouse Calvarial cells assessed as increase in BMP-2 gene expression at 10 nM by quantitative RT-PCR method relative to untreated-control; type: functional, Calvarial cell; method in brief: as §2
[4] = Increase in mineralization in mouse Calvarial cells assessed as mineralized nodule formation at 10 nM after 21 days using alizarin red-S staining by spectrophotometry relative to untreated-control; type: functional, Calvarial cell
[5] = tested on: Calvarial cell; experiment: Induction of osteoblast differentiation in mouse Calvarial cells assessed as increase in alkaline phosphatase activity at 1 to 100 pM after 48 hrs by spectrophotometry relative to control; type: functional, cell-based; method in brief: as §1
[6] = Increase in mineralization in mouse Calvarial cells assessed as mineralized nodule formation at 1 pM after 21 days using alizarin red-S staining by spectrophotometry relative to untreated-control; type: functional, Calvarial cell
[7] = Increase in osteoblastogenesis in mouse Calvarial cells assessed as increase in BMP-2 gene expression at 1 uM by quantitative RT-PCR method relative to untreated-control; type: functional, Calvarial cell; method in brief: as §2
[8] = Increase in mineralization in mouse Calvarial cells assessed as mineralized nodule formation at 1 uM after 21 days using alizarin red-S staining by spectrophotometry relative to untreated-control; type: functional, Calvarial cell
[9] = tested on: Calvarial cell; experiment: Induction of osteoblast differentiation in mouse Calvarial cells assessed as increase in alkaline phosphatase activity at 10 nM to 1 uM after 48 hrs by spectrophotometry relative to control; type: functional, cell-based; method in brief: as §1
[10] = tested on: Calvarial cell; experiment: Induction of osteoblast differentiation in mouse Calvarial cells assessed as increase in alkaline phosphatase activity at 100 pM to 1 uM after 48 hrs by spectrophotometry relative to control; type: functional, cell-based; method in brief: as §1
[11] = Increase in osteoblastogenesis in mouse Calvarial cells assessed as increase in COL1 gene expression at 100 pM by quantitative RT-PCR method relative to untreated-control; type: functional, Calvarial cell; method in brief: as §2
[12] = Increase in osteoblastogenesis in mouse Calvarial cells assessed as increase in BMP-2 gene expression at 100 pM by quantitative RT-PCR method relative to untreated-control; type: functional, Calvarial cell; method in brief: as §2
[13] = Increase in mineralization in mouse Calvarial cells assessed as mineralized nodule formation at 100 pM after 21 days using alizarin red-S staining by spectrophotometry relative to untreated-control; type: functional, Calvarial cell
[14] = Increase in osteoblastogenesis in mouse Calvarial cells assessed as increase in Runx-2 gene expression at 100 pM by quantitative RT-PCR method relative to untreated-control; type: functional, Calvarial cell; method in brief: as §2

## CCOC(=O)c1c(C)nc2c(c1-c1cc(C(C)CC)c3oc(=O)c(C(=O)OC)cc3c1)C(=O)CCC2 (centres undefined)
[1]
  Activity: Active
[2]
  fold change (FC): 5.2
[3]
  fold change (FC): 4.8
[4]
  fold change (FC): 3

## CCOC(=O)c1c(C)nc2c(c1-c1cc(C(C)CC)c3oc(=O)c(C(=O)OCC)cc3c1)C(=O)CC(C)(C)C2 (centres undefined)
[5]
  Activity: Active
[6]
  fold change (FC): 2

## CCOC(=O)c1c(C)nc(C)c(C(=O)OCC)c1-c1cc(C)c2oc(=O)c(C(=O)OC)cc2c1
[7]
  fold change (FC): 2.5
[8]
  fold change (FC): 2
[9]
  Activity: Active

## CCOC(=O)c1cc2cc(-c3c(C(=O)OC)c(C)nc4c3C(=O)CCC4)cc(C(C)CC)c2oc1=O (centres undefined)
[10]
  Activity: Active
[11]
  fold change (FC): 3.1
[12]
  fold change (FC): 2.4
[13]
  fold change (FC): 3.5
[14]
  fold change (FC): 5
